Screening data from PubChem.
PHOSPHO1 block – PubChem AID 1565; Phosphoethanolamine/phosphocholine phosphatase (Homo sapiens), Q8TCT1; recombinant PHOSPHO1, absorbance phosphatase assay; inhibition, % at 13.3 µM; 1.1% of 290,000 active; in the data active means inhibition above about 60%
Target sequence (Q8TCT1 whole entry, looked up): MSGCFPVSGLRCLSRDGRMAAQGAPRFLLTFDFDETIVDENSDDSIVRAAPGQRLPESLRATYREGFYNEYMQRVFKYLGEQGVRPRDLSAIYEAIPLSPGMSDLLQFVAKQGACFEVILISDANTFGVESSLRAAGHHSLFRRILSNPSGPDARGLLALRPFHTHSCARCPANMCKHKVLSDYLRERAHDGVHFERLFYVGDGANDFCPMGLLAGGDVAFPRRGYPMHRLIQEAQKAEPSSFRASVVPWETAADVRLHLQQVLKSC
HCV core dimer – inhibitors of HCV core protein dimerization, primary screen, biochemical, TR-FRET, high-throughput | TR-FRET GST/Flag-core106 dimerization, 1536-well | inhibition, % at 5 µM | 0.33% of 300,000 active | AID 1899, 2009;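 active means inhibition above the mean of all tested compounds plus 3 SD, set per screening campaign, cut at about 45% in these data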
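Material: GST/Flag-tagged HCV core106 proteins. Incubation: 4 h, 22.5 °C incubation. Read-out basis: inhibition (%) from 671 over 617 nm ratio. Measured by: TR-FRET, excitation 340 nm, emission 617 and 671 nm.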
HSF1 inhib – HSF1 inhibitors in luciferase reporter cells, primary screen, cell-based, NIH3T3, luminescence | 0.77% of 300,000 active | NIH3T3-HGL HSE-luciferase, MG132-induced, luminescence 8 h; hits give low values | activity change, negative = inhibition, % at 7.5 µM (by protocol);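 active means more than half of replicate wells show activity change below -50%, luminescence cut by over half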;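 further: luciferase reports HSF-1 transcriptional activity via heat shock element; 0% = median of DMSO wells and -100% = zero luminescence signal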
HSF1 activator – HSF-1 activators, primary screen, NIH3T3-HGL cells, MG132 stress, luminescence, single point | NIH3T3-HGL HSF-1 luciferase reporter, 8 h; 100% = twice DMSO control signal | activation, % at 9 µM | 1.7% of 300,000 active;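 active means mean replicate activation of at least 50% with a set share of replicates each reaching 50%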;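 further: 0% = median of the neutral control wells and 100% = twice that signal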
AI-2 QS modul – Vibrio harveyi AI-2 quorum sensing modulators, primary screen, JMH597 strain, luminescence/OD600 ratio; 0.4% of 300,000 active; activity change, % at 7.5 µM; Vibrio harveyi JMH597 AI-2 luminescence/OD600 ratio, 9 h; hits give low values; strain lacks LuxN and CqsS sensors; 0 = neutral-control median; in the data active means activity change below about -75%, passing the limit was not always enough;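 further: luminescence divided by OD600 gain over 9 h not by final OD600 alone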
ALR H2O2 inh – inhibitors of human ALR sulfhydryl oxidase, primary screen, biochemical, H2O2 detection, HRP-luminol luminescence, single point. inhibition, % (test concentration not listed). FAD-linked sulfhydryl oxidase ALR (Homo sapiens), P55789. purified ALR, DTT oxidation. AID 485317, 2010. 3.8% of 290,000 active;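 active means mean replicate inhibition above about 79%, with every replicate also reaching it, limit read from the data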
Target sequence (P55789 whole entry, looked up): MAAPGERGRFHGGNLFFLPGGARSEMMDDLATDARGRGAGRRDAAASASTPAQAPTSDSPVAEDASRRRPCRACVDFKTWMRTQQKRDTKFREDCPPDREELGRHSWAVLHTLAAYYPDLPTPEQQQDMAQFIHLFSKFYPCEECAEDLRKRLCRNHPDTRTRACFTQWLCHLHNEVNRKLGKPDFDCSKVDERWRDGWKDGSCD
* = called active by the depositor; u = inconclusive; x = not tested or not shown; ! = a repeat was not active. Only some compounds are listed: those with a hit (about 6.8% of all), similar ones and a draw of the others.

SMILES	PHOSPHO1 block	HCV core dimer	HSF1 inhib	HSF1 activator	AI-2 QS modul	ALR H2O2 inh
COc1ccc(C)cc1NC(=O)c1ccc(NS(=O)(=O)c2cccs2)cc1	26.1	2.1	-2.9	11.8	20.8	-22.3
Cc1cc(C(=O)Nc2nnc(-c3ccccc3)s2)no1	26.0	-0.5	1.4	-11.9	4.0	93.3*
O=C(NC1CCCCC1)C1(S(=O)(=O)c2ccc(Cl)cc2)CC1	36.2	1.7	0.3	0.6	3.2	x
Cc1c(C(=O)Nc2ccc3c(c2)CCC3)cccc1[N+](=O)[O-]	-1.0	-7.4	18.9	57.4*	11.7	11.1
COc1cccc(CC(NC(C)=O)C(=O)NC2CCN(S(=O)(=O)c3ccc(C)cc3)CC2)c1OC (configuration not stated)	-1.1	-3.3	-8.2	-14.6	5.0	-4.3
CCn1c(C(=O)N2CCc3ccccc3C2)cc2oc3ccccc3c21	-6.0	9.9	5.9	27.5	19.8	-18.0
COc1ccccc1-c1nnc(SCC(=O)Nc2ccc3[nH]c(=O)[nH]c3c2)n1N	x	2.8	-3.6	1.9	x	98.5*
COc1ccccc1NC1=C(Cl)C(=O)N(C2CCCCC2)C1=O	23.1	4.8	-84.7*	-87.4	8.2	7.5
Cc1nc(-c2ccc(Cl)cc2)sc1C1(C)CC(c2ccc(C#N)cc2)=NO1 (configuration not stated)	4.5	5.7	17.0	44.9	7.8	x
CCN(c1ccc(NC(=O)c2cccc(S(=O)(=O)N3CCN(C)CC3)c2)cc1)C(C)C	14.7	-25.1	-2.8	-0.9	13.9	99.3*
COc1ccc(C(=O)OC(C)C(=O)NC(C)CCc2ccccc2)c(OC)c1 (configuration not stated)	-2.8	-2.8	0.4	10.9	38.9	-14.5
O=C(NNC(=S)NC(=O)c1ccccc1)c1ccc(O)cc1	-106.4	-1.0	4.2	20.7	u	98.8*
Nn1c(SCC(=O)Nc2cc(C(F)(F)F)ccc2Cl)nncc1=O	38.3	-10.7	13.4	31.7	24.9	15.6
CN(c1ccc(C(=O)Nc2cccnc2)cc1)S(=O)(=O)c1ccc(Cl)cc1	62.8*	-21.7	1.5	2.4	7.9	-0.3
Cc1ccc(NC(=S)C2=C(O)c3sccc3N(C)S2(=O)=O)cc1	75.5*	5.7	10.6	0.9	12.4	11.4
Cc1ccc(S(=O)(=O)N2CCC(C(=O)OCC(=O)N(C)C3CCCCC3)CC2)cc1C	x	3.7	5.8	7.4	10.5	x
O=C(c1cccnc1Cl)N1CCOCC1	-14.1	0.1	-6.2	9.5	7.4	3.5
CSCCC(NC(=O)C1CCC(C)CC1)C(=O)Nc1ccc(NC(C)=O)cc1 (configuration not stated)	2.2	-2.3	-3.0	7.1	16.3	-10.4
O=C(c1ccc(Cn2c(=S)[nH]c3ccc(N4CCOCC4)cc3c2=O)cc1)N1CCN(c2ccc(F)cc2)CC1	-18.3	24.3	7.3	9.9	6.6	x
O=C(C1=C[C@H](c2ccccc2)C[C@H](OCc2ccc(CO)cc2)O1)N1CCCCCCC1	-4.2	x	x	x	x	x
Cc1cccc(C(=O)Nc2onc(C)c2C#N)c1	48.4	2.8	1.5	-0.5	12.6	96.4*
COc1cc(/C=N/NC(=O)CNC(=O)c2cccs2)ccc1O	5.7	-6.3	-1.0	-3.5	29.9	x
O=C(O)c1cc(-c2ccco2)nc2ccc(Br)cc12	6.3	20.1	1.9	-5.6	51.0	98.1*
O=C(c1ccc([N+](=O)[O-])s1)N1CCN(c2cccc(Cl)c2)CC1	-1.0	4.0	-51.5*	-59.4	u	-23.3
COc1ccc(NC(=O)COC(=O)CN2C(=O)C3CCCCC3C2=O)cc1OC (configuration not stated)	x	x	x	x	x	-5.4
SMILES	PHOSPHO1 block	HCV core dimer	HSF1 inhib	HSF1 activator	AI-2 QS modul	ALR H2O2 inh
CSc1nc(/C=C2\C=Nc3ccccc32)c(O)n1C	5.9	-43.6	2.8	36.0	5.6	85.4*
CC(c1ccc(F)cc1)n1c(-c2ccc3ccccc3n2)n[nH]c1=S (configuration not stated)	-4.6	-12.3	-3.3	5.5	17.1	88.5*
COCCCNC(=O)c1cc(C(=O)c2ccccc2Br)c[nH]1	53.0	9.5	-7.8	-13.5	11.6	3.2
COc1ccc(NC(=S)NN(C)C(=S)Nc2ccc(OC)cc2)cc1	-10.6	-11.4	-2.3	-12.0	26.1	99.1*
CC(=O)NS(=O)(=O)c1ccc(NC(=O)c2cccc(S(=O)(=O)N3CCc4ccccc43)c2)cc1	5.0	1.6	-3.9	2.7	19.9	96.8*
COC(=O)c1ccccc1Sc1ncnc2onc(C)c12	-30.8	-0.9	72.3	86.4*	8.0	14.8
CCc1ccc(CCC(=O)Nc2ccc(OC)cc2)o1	-4.2	-3.9	-0.4	15.3	-69.0	31.2
O=C(NC(=S)Nc1nc(-c2ccc(Br)cc2)cs1)c1ccco1	-20.0	4.7	7.2	16.1	20.5	6.7
Cc1cc(Nc2ccc(Cl)cc2)nc(N)n1	28.7	3.3	12.1	28.8	-59.3	-19.7
CC(C)C(=O)Nc1ccc(N2CCOCC2)c(S(=O)(=O)Nc2ccccc2Cl)c1	x	x	x	x	x	5.3
O=C(c1ccco1)c1nnn(Cc2ccccc2)c1-c1ccccc1	-69.6	6.4	38.7	64.4*	24.7	5.1
CC1CCCCC1NC(=O)c1ccncc1 (configuration not stated)	33.5	-0.9	0.8	-7.7	-10.2	-1.9
c1ccc(CNc2ccccn2)cc1	23.5	-12.0	1.1	9.3	22.4	2.5
CCc1c(C)nc2c(C#N)c[nH]n2c1=O	11.4	0.3	-4.1	6.5	8.0	97.6*
CCCCc1n[nH]c2c1/C(=N/OCC)CC(C)(C)C2	15.0	-0.7	-73.7*	-77.4	22.1	3.6
Nn1c(SCc2ccc(Br)cc2)nnc1-c1ccncc1	27.4	-0.3	-1.3	0.3	25.6	0.5
COCCCC/C(=N\OCCN)c1ccc(C(F)(F)F)cc1	-6.3	-1.9	-81.3*!	-7.7	11.5	-1.5
Cc1ccccc1-c1nc(CS(=O)CC(=O)NCc2ccccn2)c(C)o1 (configuration not stated)	10.3	9.5	0.6	-4.6	x	98.5*
Cc1cc(C)nc(NS(=O)(=O)c2ccc(NC(=O)CSc3ncn[nH]3)cc2)n1	61.8*	-0.1	-6.2	-16.6	1.8	-0.1
CC(=O)c1cc(NC(=O)c2ccccc2)c(=O)oc1C	16.3	-0.2	35.7	30.1	21.5	5.3
